From ChEMBL document CHEMBL1121699, “Induction of differentiation of leukemia cells in vitro by N-substituted amides, lactams, and 2-pyridones” (1981)

Tests used:
[1] = test system: Erythroleukemia cell line; test: Cell growth was measured on day 3, after murine erythroleukemia cells were exposed at a cell concentration of 1*10e5 cells/mL.; format: functional, Mus musculus
Procedure, shortened: (§1)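 Friend murine erythroleukemia cells (clone 745A) were grown in DMEM with 15% fetal calf serum at 37 °C in 10% CO2. Agents were given as aqueous, ethanol or acetone solutions at seeding (1 × 10^5 cells/mL) and left on continuously. Cells were counted electronically on day 3 or day 6 and expressed as percentage of control growth. Runs were in duplicate.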

[2] = test system: Erythroleukemia cell line; test: Concentration producing the maximum percentage of benzidine-positive cells after 6-days of continuous exposure in murine leukemia cells.; format: functional, cell-based; conditions: Mus musculus
Procedure, shortened: (§2)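 Clone 745A erythroleukemia cells were exposed continuously from seeding (1 × 10^5 cells/mL) to graded twofold concentrations over at least a 10-fold range, in at least two experiments, with a Me2SO (210 mM) positive control. On day 6, hemoglobin-containing cells were stained blue with acid benzidine peroxide and counted by light microscopy. The optimum concentration was averaged across experiments.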

[3] = test system: Erythroleukemia cell line; test: Percentage of benzidine-positive murine erythroleukemia cells on day 6.; format: functional, Mus musculus; procedure, shortened: as §2
[4] = test system: Erythroleukemia cell line; test: Cell growth was measured on day 6 after murine erythroleukemia cells were exposed at a cell concentration of 1*10e5 cells/mL.; format: functional, Mus musculus; procedure, shortened: as §1

In the case of `CN1CCCC1=O` [METHYLPYRROLIDONE], the Cell growth [1] is reported as 97%, the Concentration [2] is reported as 10 mM and the Benzidine positive cells [3] is reported as 87%. The Cell growth [4] was 83%.
For `CC(=O)Nc1ccccn1`, the Cell growth [1] was 144%, the Concentration [2] was 2 mM and the Benzidine positive cells [3] was 85%. For the same molecule, the Cell growth [4] was 58%.
Molecule `Oc1ccccn1` has a Cell growth [1] of 114%, a Concentration [2] of 16 mM and a Benzidine positive cells [3] of 95%. The Cell growth [4] was 77%.
Molecule `O=C1CCCCCN1` [CAPROLACTAM] has a Cell growth [1] of 95%, a Concentration [2] of 20 mM and a Benzidine positive cells [3] of 82%. It also gave a Cell growth [4] of 81%.
Work on `O=C(CCl)Nc1ccccn1` yielded a Cell growth [1] of 98%, a Concentration [2] of 2 mM and a Benzidine positive cells [3] of 83%. For the same molecule, the Cell growth [4] was 119%.
Work on `CNC(=O)c1ccccn1` yielded a Cell growth [1] of 50%, a Concentration [2] of 2 mM and a Benzidine positive cells [3] of 60%. The Cell growth [4] was 80%.
`CC(=O)Nc1ccncc1` showed a Cell growth [1] of 37%, a Concentration [2] of 5 mM and a Benzidine positive cells [3] of 34%. The Cell growth [4] was 60%.
For `CCN1CCCCCC1=O`, the Cell growth [1] was 106%, the Concentration [2] was 4 mM and the Benzidine positive cells [3] was 96%. It also gave a Cell growth [4] of 63%.
`CCCCn1ccccc1=O` gave a Cell growth [1] of 103%, a Concentration [2] of 1 mM and a Benzidine positive cells [3] of 76%. The Cell growth [4] was 125%.
`CC(=O)N(c1ccccn1)c1ccccn1` gave a Cell growth [1] of 74%, a Concentration [2] of 2 mM and a Benzidine positive cells [3] of 36%. For the same molecule, the Cell growth [4] was 85%.
For `CNC(=O)c1cccnc1` [NICOTINYL METHYLAMIDE], the Cell growth [1] was 94%, the Concentration [2] was 4 mM and the Benzidine positive cells [3] was 93%. The Cell growth [4] was 78%.
For `O=C1CCCN1` [2-PYRROLIDONE], the Cell growth [1] was 26%, the Concentration [2] was 100 mM and the Benzidine positive cells [3] was 89%. It also gave a Cell growth [4] of 100%.
`CC(=O)Nc1cccnc1` gave a Cell growth [1] of 183%, a Concentration [2] of 5 mM and a Benzidine positive cells [3] of 86%. It also gave a Cell growth [4] of 167%.
For `CN1CCCCC1=O`, the Cell growth [1] was 97%, the Concentration [2] was 5 mM and the Benzidine positive cells [3] was 89%. The Cell growth [4] was 69%.
`CC(=O)N1CCCC1` gave a Cell growth [1] of 54%, a Concentration [2] of 4 mM and a Benzidine positive cells [3] of 60%. For the same molecule, the Cell growth [4] was 99%.
In the case of `CN1CCCCCC1=O`, the Cell growth [1] is reported as 109%, the Concentration [2] is reported as 2 mM and the Benzidine positive cells [3] is reported as 90%. For the same molecule, the Cell growth [4] was 68%.
`CNC(C)=O` was tested, and the Cell growth [1] was 121%, the Concentration [2] was 40 mM and the Benzidine positive cells [3] was 90%. For the same molecule, the Cell growth [4] was 55%.
With `CCCCCCn1ccccc1=O` the Cell growth [1] was 101%, the Concentration [2] was 1 mM and the Benzidine positive cells [3] was 58%. For the same molecule, the Cell growth [4] was 75%.
`CC(=O)N1CCCCCC1=O` showed a Cell growth [1] of 102%, a Concentration [2] of 4 mM and a Benzidine positive cells [3] of 53%. For the same molecule, the Cell growth [4] was 85%.
In the case of `CCN1CCCC1=O`, the Cell growth [1] is reported as 53%, the Concentration [2] is reported as 10 mM and the Benzidine positive cells [3] is reported as 90%. The Cell growth [4] was 81%.
`O=C(Nc1ccccn1)C(F)(F)F` was tested, and the Cell growth [1] was 98%, the Concentration [2] was 1 mM and the Benzidine positive cells [3] was 69%. The Cell growth [4] was 89%.
For `O=C1CCCCN1`, the Cell growth [1] was 72%, the Concentration [2] was 40 mM and the Benzidine positive cells [3] was 64%. For the same molecule, the Cell growth [4] was 67%.
For `CCN1CCCCC1=O`, the Cell growth [1] was 186%, the Concentration [2] was 4 mM and the Benzidine positive cells [3] was 87%. It also gave a Cell growth [4] of 84%.
With `CC(=O)N(C)C` the Cell growth [1] was 32%, the Concentration [2] was 40 mM and the Benzidine positive cells [3] was 84%. The Cell growth [4] was 21%.
For `CC(C)n1ccccc1=O`, the Cell growth [1] was 96%, the Concentration [2] was 2 mM and the Benzidine positive cells [3] was 90%. The Cell growth [4] was 80%.
Work on `CC(=O)N1CCCC1=O` yielded a Cell growth [1] of 156%, a Concentration [2] of 20 mM and a Benzidine positive cells [3] of 73%. For the same molecule, the Cell growth [4] was 116%.
Molecule `CNC(=O)c1ccccc1` has a Cell growth [1] of 54%, a Concentration [2] of 1 mM and a Benzidine positive cells [3] of 62%. The Cell growth [4] was 99%.
With `CCn1ccccc1=O` the Cell growth [1] was 78%, the Concentration [2] was 4 mM and the Benzidine positive cells [3] was 86%. For the same molecule, the Cell growth [4] was 79%.
In the case of `CC(=O)NC1CCCCC1`, the Cell growth [1] is reported as 95%, the Concentration [2] is reported as 4 mM and the Benzidine positive cells [3] is reported as 92%. It also gave a Cell growth [4] of 150%.
With `Cn1ccccc1=O` the Cell growth [1] was 74%, the Concentration [2] was 4 mM and the Benzidine positive cells [3] was 89%. The Cell growth [4] was 62%.
Molecule `CCCn1ccccc1=O` has a Cell growth [1] of 112%, a Concentration [2] of 2 mM and a Benzidine positive cells [3] of 82%. For the same molecule, the Cell growth [4] was 129%.
`CC(=O)Nc1ccccc1` [ACETANILIDE] was tested, and the Cell growth [1] was 75%, the Concentration [2] was 4 mM and the Benzidine positive cells [3] was 71%. The Cell growth [4] was 65%.
`O=C(Nc1ccccn1)c1ccccn1` showed a Cell growth [1] of 35%, a Concentration [2] of 1 mM and a Benzidine positive cells [3] of 33%. The Cell growth [4] was 50%.
`CC(=O)N1CCCCC1=O` was tested, and the Cell growth [1] was 170%, the Concentration [2] was 20 mM and the Benzidine positive cells [3] was 86%. The Cell growth [4] was 74%.
`CC(=O)N1CCCCC1` was tested, and the Cell growth [1] was 50%, the Concentration [2] was 8 mM and the Benzidine positive cells [3] was 85%. It also gave a Cell growth [4] of 138%.
